Experimental data reported in ChEMBL document CHEMBL4725226, “Discovery of a new potent inhibitor of mushroom tyrosinase (Agaricus bisporus) containing 4-(4-hydroxyphenyl)piperazin-1-yl moiety” (Bioorg Med Chem, 2020).
The source made the active and inactive calls. The calls are words filed in the database; no cut-off is given here.

Key:
Mushroom tyrosinase = Mushroom tyrosinase (Agaricus bisporus, UniProt O42713+Q00024+C7FF04+C7FF05); test: Inhibition of diphenolase activity of mushroom tyrosinase using L-Dopa as substrate preincubated with substrate for 10 mins followed by enzyme addition and measured after 5 mins
Method in brief: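 Diphenolase assay: sample (5–300 µM) with 1.25 mM L-DOPA in 0.05 M sodium acetate pH 6.8, preincubated 10 min at 25 °C; mushroom tyrosinase (333 U/mL stock) added last. Linear A475 rise followed up to 5 min; % inhibition, IC50 interpolated from dose-response curves; three replicates. Kojic acid standard at 8–35 µM.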

[1] = target: T1, Mushroom tyrosinase (Agaricus bisporus) (UniProt O42713+Q00024+C7FF04+C7FF05); test: Potency index, ratio of kojic acid IC50 to test compound IC50 for diphenolase activity of mushroom tyrosinase using L-Dopa as substrate preincubated with substrate for 10 mins followed by enzyme addition and measured after 5 mins
HeLa = test: Cytotoxicity against human HeLa cells assessed as cell viability at 4 to 10 uM measured after 48 hrs by MTT assay; type: cell-based; conditions: dose 4-10 µM
Method in brief: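 HeLa grown in DMEM with 10% FBS, 2 mM L-glutamine, penicillin/streptomycin, 37 °C, 5% CO2; seeded at 3 × 10^4/mL. Exposed 48 h to compound (4–100 µM in DMSO, DMSO-only control), then MTT (0.5 mg/mL final) 3 h at 37 °C, lysed in DMSO, OD 560 nm; mean ± SD of triplicates.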

[2] = target: T1, Mushroom tyrosinase (Agaricus bisporus); test: Noncompetitive inhibition of diphenolase activity of mushroom tyrosinase assessed as decrease in Vmax with constant Km at 2 to 8 uM using 0.6 to 5 mM L-dopa as substrate by Lineweaver-Burk double reciprocal plot analysis; conditions: dose microM 2-8
[3] = Antioxidant activity assessed as ABTS radical scavenging activity incubated in dark for 1 min; type: functional
Method in brief: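 ABTS radical cation generated from 7 mM ABTS plus 2.45 mM potassium persulfate (final), held dark at room temperature 24 h, then diluted to A734 0.700 ± 0.02. Sample added, kept dark at room temperature 1 min; drop in A734 read against a Trolox standard curve.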

SMILES	IC50 (Mushroom tyrosinase) [µM]	other results
O=C(CCN1CCC(Cc2ccccc2)CC1)N1CCN(c2ccccc2)CC1	57.5	
O=C(CN1CCC(Cc2ccccc2)CC1)N1CCN(c2ccc(O)cc2)CC1	3.8	Ratio IC50 [1]: 5; Activity (HeLa): Non-Toxic; inhibition [2]: Active; EC50 [3]: 18.1 µM
O=C(CN1CCC(Cc2ccccc2)CC1)N1CCN(c2ccccc2)CC1	80.86	
Cc1c(C)c2c(c(C)c1O)CCC(C)(C(=O)O)O2 (stereo not drawn) [TROLOX]		EC50 [3]: 13 µM
O=C(CCN1CCC(Cc2ccc(F)cc2)CC1)N1CCN(c2ccccc2)CC1	23.36	
O=C(CN1CCC(Cc2ccc(F)cc2)CC1)N1CCN(c2ccc(O)cc2)CC1	4.49	
O=C(CN1CCC(Cc2ccc(F)cc2)CC1)N1CCN(c2ccccc2)CC1	9.6	
O=C(CCN1CCC(Cc2ccccc2)CC1)N1CCN(c2ccc(O)cc2)CC1	4.03	
O=C(CCN1CCC(Cc2ccc(F)cc2)CC1)N1CCN(c2ccc(O)cc2)CC1	6.06	
